Assay results reported in ChEMBL document CHEMBL1764953, “Discovery of orally active carboxylic acid derivatives of 2-phenyl-5-trifluoromethyloxazole-4-carboxamide as potent diacylglycerol acyltransferase-1 inhibitors for the potential treatment of obesity and diabetes” (J Med Chem, 2011).
Values after ≈ are worked out from the molar mass of the structure shown. Active and inactive are the calls of the source. The rule behind the calls is not given here.

Assays:
Rattus norvegicus [1] = assay: Antidiabetic activity in diet-induced obese Sprague-Dawley rat assessed as decrease in glucose excursion at 1 mg/kg, po administered once daily for 3 weeks by OGTT; assay type: functional, organism-based; parameters: dose 1 mg/kg
How it was run: (§1)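 Male Sprague-Dawley DIO rats (n = 10/group), 550–650 g, reverse light/dark cycle, high fat diet from 7 weeks of age; dosed po once daily in Klucel suspension.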

Rattus norvegicus [2] = assay: Antiobesity activity in diet-induced obese rat assessed as decrease in food intake at 3 mg/kg, po administered once daily for 3 weeks; assay type: functional; parameters: scale not given: the % may be the effect or the level left
How it was run: (§2)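 Male DIO rats, 19 weeks old, on high fat diet for 12 weeks, dosed po once daily with Klucel (hydroxypropyl cellulose) suspension for 22 days; 10 rats per group. Body weight followed throughout; daily food intake recorded on days 1–3, 8, 9, 15 and 16, values averaged per group.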

Rattus norvegicus [3] = assay: Antiobesity activity in diet-induced obese rat assessed as decrease in food intake at 0.3 mg/kg, po administered once daily for 3 weeks; assay type: functional; parameters: scale not given: the % may be the effect or the level left; how it was run: as §2
[4] = Cmax in diet-induced obese rat at 1 mg/kg, po administered once daily for 3 weeks; assay type: ADME, organism-based; parameters: dose 1 mg/kg, route oral; details: in vivo
[5] = Cmax in diet-induced obese rat at 0.3 mg/kg, po administered once daily for 3 weeks; assay type: ADME, organism-based; parameters: dose 0.3 mg/kg, route oral; details: in vivo
Rattus norvegicus [6] = assay: Antiobesity activity in diet-induced obese rat assessed as reduction in body weight gain at 3 mg/kg, po administered once daily for 3 weeks; assay type: functional; parameters: scale not given: the % may be the effect or the level left; how it was run: as §2
[7] = Oral bioavailability in Beagle dog at 10 mg/kg; assay type: ADME, organism-based, Canis lupus familiaris; details: in vivo
How it was run: (§3)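 Plasma extracted by acetonitrile precipitation and quantified by LC-MS/MS (5.0–5000 ng/mL); noncompartmental PK; bioavailability relative to 5 mg/kg iv; mean of n = 3.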

[8] = Tmax in Hanover Wistar rat at 10 mg/kg, po; assay type: ADME, organism-based; parameters: dose 10 mg/kg, route oral; details: in vivo
How it was run: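 Oral gavage to rats (jugular/femoral vein-cannulated, femoral vein blood sampling) or beagle dogs, n = 3, as a 2 mg/mL suspension in 2% Klucel LF with 0.1% Tween 80 in water. Plasma extracted by acetonitrile protein precipitation and quantified by LC-MS/MS (linear 5.0–5000 ng/mL). Noncompartmental analysis; mean of 3.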

[9] = Cmax in Beagle dog at 10 mg/kg, po by LC-MS/MS; assay type: ADME, organism-based, Canis lupus familiaris; parameters: dose 10 mg/kg, route oral; details: in vivo; how it was run: as §3
[10] = Extrapolated AUC in Beagle dog at 10 mg/kg, po; assay type: ADME, organism-based, Canis lupus familiaris; parameters: dose 10 mg/kg, route oral; details: in vivo; how it was run: as §3
[11] = Half life in Hanover Wistar rat at 5 mg/kg, iv; assay type: ADME, organism-based; parameters: dose 5 mg/kg, route intravenous; details: in vivo
How it was run: (§4)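 Hanover Wistar rats (n = 3) cannulated in jugular and femoral veins, dosed iv 5 mg/kg via jugular vein as a solution in 2% DMA, 15% PEG400, 77% of 28% HPβCD in pH 7 PBS. Femoral-vein blood, EDTA plasma, acetonitrile precipitation, LC-MS/MS, noncompartmental analysis; mean of n = 3.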

[12] = Clearance in Beagle dog at 5 mg/kg, iv; assay type: ADME, organism-based, Canis lupus familiaris; parameters: dose 5 mg/kg, route intravenous; details: in vivo
How it was run: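 Plasma levels by protein precipitation with acetonitrile and LC-MS/MS (linear range 5.0–5000 ng/mL); noncompartmental analysis; mean of n = 3.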

[13] = Clearance in Hanover Wistar rat at 5 mg/kg, iv; assay type: ADME, organism-based; parameters: dose 5 mg/kg, route intravenous; details: in vivo; how it was run: as §4
Cytochrome P450 2D6 = Cytochrome P450 2D6 (Homo sapiens, UniProt P10635); assay: Inhibition of CYP2D6; assay type: ADME
Chain of Cytochrome P450 2D6 (P10635 whole entry): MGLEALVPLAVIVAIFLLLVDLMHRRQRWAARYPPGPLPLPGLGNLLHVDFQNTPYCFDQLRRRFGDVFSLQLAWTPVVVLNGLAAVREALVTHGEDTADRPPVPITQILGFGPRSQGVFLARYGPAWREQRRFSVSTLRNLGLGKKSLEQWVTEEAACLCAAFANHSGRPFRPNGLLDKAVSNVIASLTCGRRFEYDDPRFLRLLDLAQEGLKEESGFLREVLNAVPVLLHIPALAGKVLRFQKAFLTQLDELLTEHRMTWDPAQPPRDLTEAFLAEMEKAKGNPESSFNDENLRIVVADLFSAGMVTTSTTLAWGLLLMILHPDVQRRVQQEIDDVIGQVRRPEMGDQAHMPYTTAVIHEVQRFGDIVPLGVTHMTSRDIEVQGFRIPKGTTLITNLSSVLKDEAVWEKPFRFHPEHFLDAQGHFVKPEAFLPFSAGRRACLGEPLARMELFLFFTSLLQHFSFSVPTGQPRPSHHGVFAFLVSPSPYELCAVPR

[14] = Solubility of the compound at mp 217 degC; assay type: physicochemical
Rattus norvegicus [15] = assay: Antidiabetic activity in diet-induced obese Sprague-Dawley rat assessed as effect on insulin level at 0.3 mg/kg, po administered once daily for 3 weeks measured after 30 mins by OGTT; assay type: functional, organism-based; parameters: dose 0.3 mg/kg
How it was run: (§5)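 DIO rats (n = 10/group) on high fat diet, dosed po once daily in Klucel suspension for 3 weeks. On day 21 an oral glucose challenge of 2 g/kg was given, and plasma insulin was measured at the 30 min time point.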

Rattus norvegicus [16] = assay: Antidiabetic activity in diet-induced obese Sprague-Dawley rat assessed as effect on insulin level at 1 mg/kg, po administered once daily for 3 weeks measured after 30 mins by OGTT; assay type: functional, organism-based; parameters: dose 1 mg/kg; how it was run: as §5
Rattus norvegicus [17] = assay: Antidiabetic activity in diet-induced obese Sprague-Dawley rat assessed as effect on insulin level at 3 mg/kg, po administered once daily for 3 weeks measured after 30 mins by OGTT; assay type: functional, organism-based; parameters: dose 3 mg/kg; how it was run: as §5
Rattus norvegicus [18] = assay: Antidiabetic activity in diet-induced obese Sprague-Dawley rat assessed as insulin-mediated decrease in glucose level at 3 mg/kg, po administered once daily for 3 weeks OGTT; assay type: functional, organism-based; parameters: dose 3 mg/kg; how it was run: as §1
[19] = target: T1, Sterol O-acyltransferase 2 (Homo sapiens, UniProt O75908); assay: Inhibition of human ACAT2 expressed in human HepG2 cells after incubated with compound for 15 mins measured after 1 hr using palmitoyl-1-14C-coenzyme A by TLC assay; assay type: cell-based
T1 sequence (O75908 whole entry): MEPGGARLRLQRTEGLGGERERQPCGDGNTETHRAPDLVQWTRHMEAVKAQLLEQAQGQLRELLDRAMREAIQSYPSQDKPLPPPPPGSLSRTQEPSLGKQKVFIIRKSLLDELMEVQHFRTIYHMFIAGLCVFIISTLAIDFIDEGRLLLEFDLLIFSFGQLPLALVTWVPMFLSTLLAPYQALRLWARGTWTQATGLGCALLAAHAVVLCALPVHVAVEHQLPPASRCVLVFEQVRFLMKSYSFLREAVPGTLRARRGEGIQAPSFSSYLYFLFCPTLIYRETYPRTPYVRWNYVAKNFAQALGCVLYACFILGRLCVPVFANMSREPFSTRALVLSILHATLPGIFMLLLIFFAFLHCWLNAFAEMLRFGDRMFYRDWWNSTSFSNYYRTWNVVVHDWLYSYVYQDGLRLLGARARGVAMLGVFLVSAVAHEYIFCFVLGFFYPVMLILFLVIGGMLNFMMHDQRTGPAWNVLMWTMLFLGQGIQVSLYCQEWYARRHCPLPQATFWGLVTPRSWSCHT
How it was run: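 HepG2 membranes (mixed ACAT1/ACAT2), 2.6 mg/mL stock, diluted to 0.52 mg/mL in Tris pH 7.5 buffer. Preincubated 15 min on ice with compound (0–600 μM solutions in 20% DMSO), then 2.37 μM [1-14C]palmitoyl-CoA solution added. Product extracted and resolved by TLC with phosphoimager read-out.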

[20] = target: T2, Diacylglycerol O-acyltransferase 1 (Homo sapiens, UniProt O75907); assay: Inhibition of human DGAT1 expressed in CHO-K1 cells after 1 hr using 14C palmitic acid
T2 sequence (O75907 whole entry): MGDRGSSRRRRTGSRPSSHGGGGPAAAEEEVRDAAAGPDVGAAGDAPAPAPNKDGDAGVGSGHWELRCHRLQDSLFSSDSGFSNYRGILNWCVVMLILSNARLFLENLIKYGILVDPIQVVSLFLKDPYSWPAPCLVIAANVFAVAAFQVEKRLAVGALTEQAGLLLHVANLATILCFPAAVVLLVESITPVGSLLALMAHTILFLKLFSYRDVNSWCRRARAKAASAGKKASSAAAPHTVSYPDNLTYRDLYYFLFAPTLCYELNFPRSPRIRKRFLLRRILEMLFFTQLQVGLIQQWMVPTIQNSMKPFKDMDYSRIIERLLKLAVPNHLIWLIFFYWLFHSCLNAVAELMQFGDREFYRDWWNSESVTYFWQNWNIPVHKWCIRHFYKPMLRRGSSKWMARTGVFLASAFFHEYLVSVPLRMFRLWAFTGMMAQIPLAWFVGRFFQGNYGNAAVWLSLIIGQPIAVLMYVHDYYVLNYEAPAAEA

O=C(Nc1ccc(C2CCN(C(=O)[C@H]3CC[C@H](C(=O)O)CC3)CC2)cc1)c1nc(-c2ccccc2)oc1C(F)(F)F
Activity (Rattus norvegicus [1]): Active
Activity (Rattus norvegicus [2]): 27%
Activity (Rattus norvegicus [3]): 17%
Cmax [4]: 4.8 µM
Cmax [5]: 2000 nM
Activity (Rattus norvegicus [6]): 8%
bioavailability [7]: 33%
Tmax [8]: 12 h
Cmax [9]: 4.7 µM
AUC [10]: 77.9 µM·h
half-life [11]: 516 min
clearance [12]: 1.3 mL/min/kg
clearance [13]: 0.38 mL/min/kg
IC50 (Cytochrome P450 2D6): > 50 µM
solubility [14]: 15.4 µg/mL (≈ 27 µM)
Activity (Rattus norvegicus [15]): inactive
Activity (Rattus norvegicus [16]): inactive
Activity (Rattus norvegicus [17]): inactive
Activity (Rattus norvegicus [18]): Active
IC50 [19]: 68.4 µM
EC50 [20]: 493 nM
